Results: ChEMBL document CHEMBL1123139, “Antiandrogenic activity of a series of des-A-steroid derivatives” (1985)
Several values for one entry are separate records, joined by “and”; a condition that tells them apart may be missing. Equal entries are not always repeated.

What was measured:
Cricetinae gen. sp. [1] = assay: (§1) Local subcutaneous administration (1 mg); Expressed as weight (mg); type: functional
In short: (§2)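 Male hamsters (100–110 g), castrated 7 days earlier, in groups of four. […] Test compound in 20 μL ethanol was applied daily to the right flank organ, and the contralateral organ received ethanol only. Animals were killed 24 h after the last treatment, and flank organs and prostate were weighed. Results are mean ± SEM.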

Cricetinae gen. sp. [2] = assay: Local activity of untreated flank organ in hamster; Expressed as weight (mg); type: functional; in short: as §2
Cricetinae gen. sp. [3] = assay: as §1; type: functional; in short: as §2; remark: listed apart in the source
Rattus norvegicus [4] = assay: In vivo percent increase in rat prostate weight on subcutaneous administration of testosterone propionate along with compound at dose 5 mg/day; Expressed as percent inhibition of weight increase, mg; type: functional, Prostate gland
In short: (§3)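 Immature male rats (70 g), castrated 24 h earlier, in groups of five. […] Controls received vehicle only (sesame oil with 5% benzyl alcohol). Rats were killed 24 h after the last dose, and prostate and seminal vesicles were excised and weighed.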

Rattus norvegicus [5] = assay: In Vivo inhibition against increase in immature castrated rat seminal vesicles weight on subcutaneous administration of testosterone propionate at dose 5 mg/kg; type: functional
Rattus norvegicus [6] = assay: In vivo percent increase in rat seminal vesicles weight on subcutaneous administration of testosterone propionate along with compound at dose 1 mg/day; Expressed as percent inhibition of weight increase, mg; type: functional
Rattus norvegicus [7] = assay: In vivo percent increase in rat prostate weight on subcutaneous administration of testosterone propionate along with compound at dose 1 mg/day; Expressed as percent inhibition of weight increase, mg; type: functional, Prostate gland
Cricetinae gen. sp. [8] = assay: (§4) Tocal subcutaneous administration (1 mg); Expressed as weight (mg); type: functional; in short: as §2
Cricetinae gen. sp. [9] = assay: (§5) Tocal subcutaneous administration (200 ug); Expressed as weight (mg); type: functional; in short: as §2
Cricetinae gen. sp. [10] = assay: as §4; type: functional; in short: as §2; remark: listed apart in the source
Cricetinae gen. sp. [11] = assay: (§6) Local subcutaneous administration (200 ug); Expressed as weight (mg); type: functional; in short: as §2
Cricetinae gen. sp. [12] = assay: as §5; type: functional; in short: as §2; remark: listed apart in the source
Cricetinae gen. sp. [13] = assay: as §6; type: functional; in short: as §2; remark: listed apart in the source
Cricetinae gen. sp. [14] = assay: (§7) Tocal subcutaneous administration (40 ug); Expressed as weight (mg); type: functional; in short: as §2
Cricetinae gen. sp. [15] = assay: Tocal activity of untreated flank organ in hamster; Expressed as weight (mg); type: functional; in short: as §2
Cricetinae gen. sp. [16] = assay: as §7; type: functional; in short: as §2; remark: listed apart in the source
Rattus norvegicus [17] = assay: In vivo percent increase rat seminal vesicles weight on subcutaneous administration of testosterone propionate along with compound at dose 5 mg/day; Expressed as percent inhibition of weight increase, mg; type: functional; in short: as §3
Cricetinae gen. sp. [18] = assay: (§8) Local subcutaneous administration (125 ug); Expressed as weight (mg); type: functional; in short: as §2
Cricetinae gen. sp. [19] = assay: as §8; type: functional; in short: as §2; remark: listed apart in the source

| SMILES | Weight (Cricetinae gen. sp. [1]) [mg] | Weight (Cricetinae gen. sp. [2]) | Weight (Cricetinae gen. sp. [3]) [mg] | Inhibition (Rattus norvegicus [4]) [%] | Inhibition of increase in weight (Rattus norvegicus [5]) [%] | also measured |
| --- | --- | --- | --- | --- | --- | --- |
| CCC(=O)O[C@H]1CC[C@H]2[C@@H]3CCC4=CC(=O)CC[C@]4(C)[C@H]3CC[C@]12C.CCC12CCC3=C(C)C(=O)CCC3C1CCC2O | 31.9 | 35.2 mg | 137 |  |  |  |
| CCC(=O)O[C@H]1CC[C@H]2[C@@H]3CCC4=CC(=O)CC[C@]4(C)[C@H]3CC[C@]12C.CCC1=C2CCC3(C)C(O)CCC3C2CCC1=O | 27.8 | 34.8 mg | 134 |  |  |  |
| CC1=C2C=CC3(C)C(O)CCC3C2CCC1=O (stereo unspecified) |  |  |  | 25 | 45 |  |
| CC(=O)O[C@]1(C(C)=O)CC[C@H]2[C@@H]3C=C(Cl)C4=CC(=O)[C@@H]5C[C@@H]5[C@]4(C)[C@H]3CC[C@@]21C [CYPROTERONE ACETATE] |  |  |  |  |  | Inhibition (Rattus norvegicus [6]): 73%; Inhibition (Rattus norvegicus [7]): 90% |
| CC1=C2CCC3(C)C(O)CCC3C2CCC1=O.CCC(=O)O[C@H]1CC[C@H]2[C@@H]3CCC4=CC(=O)CC[C@]4(C)[C@H]3CC[C@]12C | 36.8 | 37.3 mg | 144 |  |  |  |
| CC1(C)C(=O)CCC2C1CCC1(C)C(O)CCC21 (stereo unspecified) |  |  |  | 49 | 63 |  |
| CC1(C)C(=O)CCC2C1CCC1(C)C(O)CCC21.CCC(=O)O[C@H]1CC[C@H]2[C@@H]3CCC4=CC(=O)CC[C@]4(C)[C@H]3CC[C@]12C | 28.4 | 36.7 mg | 135 |  |  |  |
| CCC(=O)O[C@H]1CC[C@H]2[C@@H]3CCC4=CC(=O)CC[C@]4(C)[C@H]3CC[C@]12C.CCC1=C2CCC3(C)C(OC(C)=O)CCC3C2CCC1=O | 16.8 | 31.7 mg and 33 mg | 143 |  |  | Weight (Cricetinae gen. sp. [8]): 24.8 mg; Weight (Cricetinae gen. sp. [9]): 108 mg; Weight (Cricetinae gen. sp. [10]): 111 mg; Weight (Cricetinae gen. sp. [11]): 22.8 mg; Weight (Cricetinae gen. sp. [12]): 31.1 mg; Weight (Cricetinae gen. sp. [13]): 145 mg; Weight (Cricetinae gen. sp. [14]): 38.9 mg; Weight (Cricetinae gen. sp. [15]): 46.2 mg and 42.9 mg and 46.8 mg; Weight (Cricetinae gen. sp. [16]): 125 mg |
| CCC1=C2CCC3(C)C(O)CCC3C2CCC1=O (stereo in doubt; 5c) |  |  |  | 59 | 73 |  |
| CCC1=C2CCC3(C)C(OC(C)=O)CCC3C2CCC1=O (stereo unspecified) |  |  |  | 50 |  | Inhibition (Rattus norvegicus [17]): 50% |
| CCC(=O)O[C@H]1CC[C@H]2[C@@H]3CCC4=CC(=O)CC[C@]4(C)[C@H]3CC[C@]12C [TESTOSTERONE PROPIONATE] |  | 37.6 mg and 49.4 mg |  |  |  | Weight (Cricetinae gen. sp. [18]): 37.6 mg and 48.5 mg; Weight (Cricetinae gen. sp. [19]): 165 mg and 171 mg |
| CC1=C2CCC3(C)C(O)CCC3C2CCC1=O (stereo unspecified) |  |  |  | 27 | 54 |  |
| CCC12CCC3=C(C)C(=O)CCC3C1CCC2O (stereo unspecified) |  |  |  | 10 | 50 |  |
